63 molecules from PubChem BioAssay AID871 (The Scripps Research Institute Molecular Screening Center, 2007) can be followed below.

Each structure is given as a SMILES string. The whole screen tested about 190,000 compounds, of which about 1,800 (0.95%) were called active. The sample holds actives, similar compounds and a random draw of the others, so the mix is not that of the screen.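 Rule for the calls: active = activation above the screen-wide mean of compound activation plus 3 SD (cut at about 130% in these data); inactive = the rest.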

This experiment is described as follows: IL-6 driven STAT3 reporter potentiators, primary screen, U3A cells, luciferase, luminescence, MLSCN library (AID 871).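 Note: 0% = background luminescence of wells with medium and substrate only.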 The settings on record: IL-6 STAT3-luciferase reporter, at 5.6 µM, active compounds read high, 100% = signal with IL-6 EC80 alone. Put shortly:
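Test system: Human STAT1-deficient U3A cells with stable STAT3-luciferase reporter | Also added: Interleukin-6, 33 ng/mL | Timing: Compound pre-incubation 1 h before IL-6, then 6 h stimulation at 37 °C | Technique: Luciferase reporter luminescence | Read-out: Percent of IL-6-only median luminescence | Benchmarks: IL-6-only wells as 100% reference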
On the technique in general: Reporter assays use an easily measured gene product as a stand-in for the process of interest.
`CC(C)NC(=O)C(=O)NCCCOC(C)C`: the activation (% of control) is 101% (inactive).

For `Cc1cc(/C=N/NC(=O)c2cccnc2)c(C)n1CC(C)C`, the activation (% of control) was 118% (inactive).

Regarding `CSc1nc(O)c(Cc2ccccc2)c(=O)[nH]1`, the activation (% of control) was 95.3% (inactive).

For the molecule `CCn1c(SCC(=O)Nc2ccc(S(=O)(=O)Nc3onc(C)c3C)cc2)nnc1-c1ccccc1`, the activation (% of control) is 98.7% (inactive).

As to `COC(=O)C(C)N=Cc1ccccc1` (stereo not drawn), the activation (% of control) is 102% (inactive).

`CCCCOc1ccc(NC(=O)[C@@H]2CCCN2C(=O)C2CCN(S(=O)(=O)c3ccc(C)cc3)CC2)cc1`: the activation (% of control) is 102% (inactive).

For the molecule `O=C(c1ccccc1)N1CCN(c2ccc([N+](=O)[O-])c(NCc3ccco3)c2)CC1`, the activation (% of control) was 107% (inactive).

For the molecule `O=C(CNCc1ccco1)Nc1cc(S(=O)(=O)N2CCOCC2)ccc1N1CCCC1`, the activation (% of control) was 114% (inactive).

With `CCOC(=O)C1(Cc2cccc(OC)c2)CCN(Cc2csc(C(C)=O)c2)CC1`, the activation (% of control) was 92.5% (inactive).

Regarding `O=C(NNC1=C(C(=O)C(F)(F)F)CCC1)c1ccncc1`, the activation (% of control) was 95.6% (inactive).

In the case of `Cc1nc(N=C(N)N)nc2c(C)cccc12`, the activation (% of control) was 168% (active).

For the molecule `C=CCn1c(C)cc(C2=NNC(=NCC)SC2)c1C`, the activation (% of control) is 8.94% (inactive).

In the case of `COC(=O)c1ccc(NC(=S)NN2CCOCC2)cc1`, the activation (% of control) was 109% (inactive).

Turning to `COc1ccc(-c2c3c(=O)n(C)c(=O)n(C)c3cn2-c2cccc(OC)c2)cc1`, the activation (% of control) was 154% (active).

As to `CCCCCCCC1(C)NC(=O)N(CC(=O)Nc2cc(C)on2)C1=O` (stereo not drawn), the activation (% of control) is 93.7% (inactive).

Turning to `O=C1NC(c2ccccc2)=NC1(Nc1ccccn1)C(F)(F)F` (stereo not drawn), the activation (% of control) is 100% (inactive).

Regarding `COc1cc(OC)cc(C(=O)N[C@H](C(=O)OCC(=O)NC(C)c2ccccc2)C(C)C)c1` (stereo partly drawn), the activation (% of control) was 102% (inactive).

For `Cc1csc(CN(C)C(=O)CC2C(=O)NCCN2CC(C)(C)C)n1` (stereo not drawn), the activation (% of control) is 96.6% (inactive).

With `CC(C(=O)O)n1cnc2sc3c(c2c1=O)CCCC3` (stereo not drawn), the activation (% of control) was 102% (inactive).

For `CSCCC(Nc1nc2ccccc2s1)C(=O)O` (stereo not drawn), the activation (% of control) was 99.7% (inactive).

On to `COc1cccc(-n2cc3c(c2-c2ccccc2)c(=O)n(C)c(=O)n3C)c1`, for which the activation (% of control) is 110% (inactive).

For `O=C(CCC(=O)NNc1nc2ccccc2c2nc(-c3ccccc3)nn12)NCCCN1CCCC1=O`, the activation (% of control) is 112% (inactive).

With `Cc1cc(NC(=O)CN2CCCC(C)C2)n(-c2nc3ccccc3s2)n1` (stereo not drawn), the activation (% of control) was 113% (inactive).

Turning to `COc1ccccc1CN(C)c1nnnn1-c1ccccc1`, the activation (% of control) is 99.5% (inactive).

As to `COc1ccc(C2C(C(C)=O)=C(O)C(=O)N2Cc2cccnc2)cc1` (stereo not drawn), the activation (% of control) is 100% (inactive).

As for `COc1ccccc1C(=O)NNC(=O)c1ccc(NC(=O)c2ccccc2)cc1`, the activation (% of control) is 134% (active).

With `CSCCC(NC(=O)COc1ccccc1)C(=O)OCC(=O)c1cc2ccccc2o1` (stereo not drawn), the activation (% of control) was 116% (inactive).

In the case of `CSc1ccc(CN(C)CC(=O)NCc2ccc(F)cc2)cc1`, the activation (% of control) is 106% (inactive).

`COc1ccc(C)cc1NC(=O)c1ccc(-c2ccc(C(C)=O)cc2)o1`: the activation (% of control) was 78.6% (inactive).

As for `CCOc1ccc(-n2c(O)c(/C=N/c3ccnn3Cc3ccncc3)c3ccccc3c2=O)cc1`, the activation (% of control) is 105% (inactive).

For the molecule `Cc1ccccc1NC(=O)CNc1ccccc1N1CCCCC1`, the activation (% of control) is 101% (inactive).

In the case of `NNc1nc2c(Cl)cccc2s1`, the activation (% of control) is 134% (active).

Turning to `CCCC1OC23CCCCC2C(C#N)(C#N)C1(C#N)C(=N)O3` (stereo not drawn), the activation (% of control) was 104% (inactive).

For the molecule `C#CCCCc1nc2ccccc2c(=O)n1N`, the activation (% of control) is 96.4% (inactive).

With `CCOC(=O)c1c(-c2ccccc2)csc1NC(=S)NC(=O)c1ccccc1`, the activation (% of control) was 106% (inactive).

For `COc1cccc(/C=C(/CC(=O)Nc2ccc(N3CCOCC3)cc2)c2nc3ccccc3s2)c1`, the activation (% of control) is 143% (active).

Take `S=C(NCCc1ccccc1)N1CCn2cccc2C1c1ccncc1` (stereo not drawn): the activation (% of control) was 103% (inactive).

With `O=C(C1CCN(S(=O)(=O)Cc2ccccc2)CC1)N1CCCc2ccccc21`, the activation (% of control) is 136% (active).

Consider `COc1ccc(CN2CCN(Cc3cn(C)nc3-c3ccccc3)CC2CCO)c(C)c1C` (stereo not drawn), for which the activation (% of control) is 105% (inactive).

As for `Cc1ccc2nsnc2c1NC(=O)c1ccccc1[N+](=O)[O-]`, the activation (% of control) was 99.5% (inactive).

Turning to `O=C(c1ccc2ccccc2n1)N1CCN(c2ccccc2Cl)CC1`, the activation (% of control) was 135% (active).

Regarding `NC(=O)Cn1nc([N+](=O)[O-])nc1Oc1ccc(Br)cc1`, the activation (% of control) was 93.7% (inactive).

As to `CCOC(=O)C1C(c2ccc(Cl)cc2)NC(=S)NC1(O)C(F)(F)F` (stereo not drawn), the activation (% of control) is 98.2% (inactive).

Consider `O=C(NC1CCCCC1)N1CCc2[nH]c3ccccc3c2C1`, for which the activation (% of control) is 96% (inactive).

Regarding `Cc1ccc(OCC(=O)N/N=C\c2ccco2)c(C)c1`, the activation (% of control) is 92.2% (inactive).

With `Cc1nn2c3ccccc3nc2n(C)c1=O`, the activation (% of control) is 91% (inactive).

Consider `CCc1ccccc1NC(=O)CN(C)C(=O)COc1ccc(C)nc1[N+](=O)[O-]`, for which the activation (% of control) is 104% (inactive).

With `COc1nc(N=C(N)N)nc2c(C)cccc12`, the activation (% of control) was 172% (active).

As for `Cc1ccc(N=Nc2c(C)[nH]n(-c3ccccc3)c2=O)cc1`, the activation (% of control) was 147% (active).

Regarding `Oc1cccc(C2c3[nH]c4ccccc4c3CCN2Cc2cnn(-c3ccccc3)c2)c1` (stereo not drawn), the activation (% of control) was 138% (active).

Take `COc1ccc(CCn2c(=N)c(C(=O)NCc3ccco3)cc3c(=O)n4cccc(C)c4nc32)cc1`: the activation (% of control) is 94.5% (inactive).

Turning to `CC(C)CNC(=O)COC(=O)/C=C/c1ccccc1[N+](=O)[O-]`, the activation (% of control) was 145% (active).

For the molecule `COc1ccc(Cl)cc1NC(=O)c1oc(C)nc1C`, the activation (% of control) is 162% (active).

In the case of `CCCS(=O)(=O)N1CCC(CCOc2ccccc2)(C(=O)OCC)CC1`, the activation (% of control) was 95.8% (inactive).

Take `Nc1ccc(OCC(O)C[n+]2ccc(CCS(=O)(=O)[O-])cc2)cc1` (stereo not drawn): the activation (% of control) is 101% (inactive).

On to `O=C(COC(=O)c1ccccn1)Nc1cccc2ccccc12`, for which the activation (% of control) is 94.8% (inactive).

On to `Cn1nc(C(F)(F)F)c2cc(C(=O)N3CCOCC3)sc21`, for which the activation (% of control) was 105% (inactive).

Take `O=C(c1ccncc1)N1CCN(c2ccc3ccccc3n2)CC1`: the activation (% of control) is 90% (inactive).

With `CCOC(=O)C1CCN(c2ncnc3c2c(-c2ccccc2)cn3-c2ccc(C)cc2)CC1`, the activation (% of control) is 102% (inactive).

Consider `C/C(=C\c1ccco1)CN1CCC(N2CCC(C(=O)N3CCOCC3)CC2)CC1`, for which the activation (% of control) is 110% (inactive).

As for `COc1ccc(OC)c2c1sc(=NC(=O)CN1C(=O)CCC1=O)n2C`, the activation (% of control) was 101% (inactive).

In the case of `CCOC(=O)C1CCN(C(=O)c2oc3ccc(S(=O)(=O)N4CCCCCC4)cc3c2C)CC1`, the activation (% of control) is 89.9% (inactive).

`O=C(CCNC(=O)c1ccc([N+](=O)[O-])cc1)Nc1ccccc1N1CCOCC1`: the activation (% of control) was 104% (inactive).
